Results from ChEMBL document CHEMBL4308830, “Design, Synthesis, and Characterization of 4-Undecylpiperidine-2-carboxamides as Positive Allosteric Modulators of the Serotonin (5-HT) 5-HT2C Receptor” (J Med Chem, 2018).
Active and inactive are the calls of the source. No cut-off for these calls is given here.

Legend:
[1] = molecular target: T1, 5-hydroxytryptamine receptor 2C (Homo sapiens) (UniProt P28335); assay: Positive allosteric modulation of human 5-HT2CR expressed in CHO cells assessed as 5-HT-induced intracellular calcium release at 1 nM preincubated for 15 mins followed by 5-HT addition by calcium-4 dye based FLIPR assay (reference value: 100%); format: functional, cell-based
T1 sequence (whole entry): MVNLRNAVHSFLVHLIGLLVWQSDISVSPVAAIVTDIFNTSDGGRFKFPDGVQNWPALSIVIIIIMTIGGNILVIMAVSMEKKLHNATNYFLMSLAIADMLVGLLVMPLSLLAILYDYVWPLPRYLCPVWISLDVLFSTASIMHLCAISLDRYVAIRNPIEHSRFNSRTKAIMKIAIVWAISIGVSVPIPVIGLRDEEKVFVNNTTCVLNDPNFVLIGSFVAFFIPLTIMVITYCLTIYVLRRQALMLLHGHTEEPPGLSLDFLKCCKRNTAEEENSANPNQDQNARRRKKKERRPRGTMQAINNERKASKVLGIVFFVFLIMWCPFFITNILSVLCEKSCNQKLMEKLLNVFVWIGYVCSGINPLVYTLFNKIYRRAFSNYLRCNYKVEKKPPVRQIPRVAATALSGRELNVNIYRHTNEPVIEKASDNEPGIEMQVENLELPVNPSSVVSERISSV
How it was run: (§1)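 CHO cells stably expressing human unedited INI 5-HT2CR were plated, serum-starved 3 h, then loaded with Calcium 4 dye plus 2.5 mM probenecid (60 min 37 °C, then 15 min RT). Compound (1 nM) was added; the read after this addition gave intrinsic agonism. 5-HT (10 pM–10 μM) followed 15 min later. FLIPR-TETRA: 10 s baseline, 1 s reads for 120 s after compound and 360 s after 5-HT. Emax came from 4-parameter fits, ≥3 biological replicates in triplicate.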

CHO = assay: Cytotoxicity against CHO cells at 0.1 to 1000 nM after 1 hrs by LDH release assay; format: cell-based, Cricetulus griseus; conditions: chinese hamster, 1 µM
How it was run: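 Lactate dehydrogenase release assay for cytotoxicity, compounds tested at 0.1 nM and 1 μM.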

[2] = molecular target: T1, 5-hydroxytryptamine receptor 2C (Homo sapiens); assay: Intrinsic agonist activity at human 5-HT2CR expressed in CHO cells assessed as induction of intracellular calcium release at 1 nM incubated for 15 mins measured every 1 sec for 120 secs by calcium-4 dye based FLIPR assay; format: functional, cell-based; how it was run: as §1

Emax [1] [%] | Activity [2] | Compound | Activity (CHO)
114 | inactive | CCCCCCCCCCC[C@@H]1CCN[C@H](C(=O)NC[C@H](O)CCl)C1 | Non-Toxic
106 | inactive | CCCCCCCCCCC[C@@H]1CCN[C@H](C(=O)NC[C@@H](O)CO)C1 | 
114 | inactive | CCCCCCCCCCC[C@@H]1CCN[C@H](C(=O)NC[C@H](O)CO)C1 | 
112 | inactive | CCCCCCCCCCC[C@@H]1CCN[C@H](C(=O)N[C@@H](CO)[C@H](C)O)C1 | 
111 | inactive | CCCCCCCCCCC[C@@H]1CCN[C@H](C(=O)N[C@H](CO)[C@@H](C)O)C1 | 
108 | inactive | CCCCCCCCCCC[C@@H]1CCN[C@H](C(=O)NCCO)C1 (relative stereo) | Non-Toxic
108 | inactive | CCCCCCCCCCC[C@@H]1CCN[C@H](C(=O)NC(CO)CO)C1 (relative stereo) | Non-Toxic
107 | inactive | CCCCCCCCCCC[C@@H]1CCN[C@H](C(=O)NCCN2CCOCC2)C1 (relative stereo) | 
109 | inactive | CCCCCCCCCCC[C@@H]1CCN[C@H](C(=O)O)C1 (relative stereo) | 

The remaining lines, values behind:

Compound | Emax [1] [%] | Activity [2] | Activity (CHO)
O=C(N[C@H](CO)[C@H](O)c1ccccc1)[C@H]1C[C@@H](CCC2CCCCC2)CCN1 | 89.6 | inactive | Non-Toxic
O=C(N[C@H](CO)[C@H](O)c1ccccc1)[C@H]1C[C@@H](C2CCCCC2)CCN1 | 104 | inactive | Non-Toxic
CCCCCCCCCCC[C@@H]1CCN[C@H](C(=O)N[C@H](CO)[C@H](O)c2ccccc2)C1 | 85.1 | inactive | Non-Toxic
O=C(N[C@H](CO)[C@H](O)c1ccccc1)[C@@H]1C[C@H](C2CCCCC2)CCN1 | 105 | inactive | Non-Toxic
CC1CCC(CC[C@@H]2CCN[C@H](C(=O)N[C@@H](CO)[C@@H](O)c3ccccc3)C2)CC1 (stereo partly drawn) | 107 | inactive | 
CC1CCC(CC[C@H]2CCN[C@@H](C(=O)N[C@@H](CO)[C@@H](O)c3ccccc3)C2)CC1 (stereo partly drawn) | 116 | inactive | 
CCCCCCCCCCC[C@@H]1CCN[C@H](C(=O)N[C@@H](CO)C(=O)OC)C1 | 99.6 | inactive | 
CCCCCCCCCCC[C@@H]1CCN[C@H](C(=O)N[C@@H](CO)[C@@H](O)c2ccccc2)C1 | 109 | inactive | 
CCCCCCCCCCC[C@@H]1CCN[C@H](C(=O)N[C@@H](Cc2cc3ccccc3[nH]2)C(=O)OC)C1 | 102 | inactive | 
CCCCCCCCCCC[C@@H]1CCN[C@H](C(=O)N[C@@H](Cc2ccc(O)cc2)C(=O)OC)C1 | 104 | inactive | 
CCCCCCCCCCC[C@@H]1CCN[C@H](C(=O)N[C@H](C(=O)OC)[C@H](C)O)C1 | 102 | inactive | 
CCCCCCCCCCC[C@H]1CCN[C@@H](C(=O)N[C@@H](CO)[C@@H](O)c2ccccc2)C1 | 102 | inactive | 
CCCCCCCCCCC[C@H]1CCN[C@@H](C(=O)N[C@H](CO)[C@H](O)c2ccccc2)C1 | 93.9 | inactive | 
O=C(N[C@H](CO)[C@H](O)c1ccccc1)[C@@H]1C[C@H](CCC2CCCCC2)CCN1 | 96 | inactive | 
